Measurements gathered from unrelated publications.
Target: Inhibitor of nuclear factor kappa-B kinase subunit alpha (CHUK, Homo sapiens, UniProt O15111)
One construct used (O15111 1-745): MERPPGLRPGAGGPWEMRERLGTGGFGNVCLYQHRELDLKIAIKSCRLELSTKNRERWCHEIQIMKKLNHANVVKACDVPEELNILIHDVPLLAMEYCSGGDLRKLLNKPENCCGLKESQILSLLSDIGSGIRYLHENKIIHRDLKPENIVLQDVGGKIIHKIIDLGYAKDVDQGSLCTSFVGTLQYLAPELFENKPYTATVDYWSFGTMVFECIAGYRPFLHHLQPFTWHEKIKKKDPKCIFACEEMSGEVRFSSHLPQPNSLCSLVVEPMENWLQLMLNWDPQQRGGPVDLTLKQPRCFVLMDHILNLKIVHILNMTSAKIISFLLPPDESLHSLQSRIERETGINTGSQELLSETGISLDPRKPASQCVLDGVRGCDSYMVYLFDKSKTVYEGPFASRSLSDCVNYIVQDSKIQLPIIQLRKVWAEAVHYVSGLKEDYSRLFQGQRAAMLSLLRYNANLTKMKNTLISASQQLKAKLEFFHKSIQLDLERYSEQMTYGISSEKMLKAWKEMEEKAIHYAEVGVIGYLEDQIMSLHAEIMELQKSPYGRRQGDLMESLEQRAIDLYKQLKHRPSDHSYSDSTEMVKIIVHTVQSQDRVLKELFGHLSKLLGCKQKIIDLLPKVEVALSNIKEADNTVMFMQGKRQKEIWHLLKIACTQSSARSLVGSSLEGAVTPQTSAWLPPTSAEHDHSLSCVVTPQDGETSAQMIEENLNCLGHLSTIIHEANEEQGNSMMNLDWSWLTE

CNC(=O)c1cc(Oc2ccc(NC(=O)Nc3ccc(Cl)c(C(F)(F)F)c3)cc2)ccn1  inhibition (enzyme activity, inhibitor; 0.3 µM): -10%
Cc1ccc(C(=O)Nc2ccc(CN3CCN(C)CC3)c(C(F)(F)F)c2)cc1C#Cc1cnc2cccnn12  remaining activity (enzyme activity, inhibitor; 23.5 nM): 19%
CCCS(=O)(=O)Nc1ccc(F)c(C(=O)c2c[nH]c3ncc(-c4ccc(Cl)cc4)cc23)c1F  inhibition (enzyme activity, inhibitor; 1 µM): < 10%
N#CCCc1ccc2c(c1)-c1[nH]c3ccc([N+](=O)[O-])cc3c1CC(=O)N2  remaining signal (cell-free assay; 0.5 µM): 105%
O=C(Nc1cnn(-c2csc(C(=O)NC3COC3)c2)c1)Nc1c(F)cccc1Cl  remaining activity (enzyme activity, inhibitor; 5 µM): 108%
Cc1ccc(Nc2nccc(N(C)c3ccc4c(C)n(C)nc4c3)n2)cc1S(N)(=O)=O  remaining signal (cell-free assay, inhibitor; 0.5 µM): 99.4%
CNCc1ccc(-c2cc(-c3nc(-c4ccc(S(=O)(=O)C(C)C)cc4)cnc3N)on2)cc1  inhibition (enzyme activity, inhibitor; 2 µM): 36%
Cc1cnc(NC2CCOCC2)nc1-n1cnc(C(=O)NC(CN)c2cc(F)cc(Cl)c2)c1 (centres unmarked)  remaining activity (enzyme activity, inhibitor, radiometric; 1 µM): 92%
CN([C@@H]1CCc2c(CC(=O)O)c3ccccc3n2C1)S(=O)(=O)c1ccc(F)cc1  remaining binding (cell-free assay, competition with immobilised ligand; 1 µM): 100%
CC(C)(C)c1nc(-c2cccc(NS(=O)(=O)c3c(F)cccc3F)c2F)c(-c2ccnc(N)n2)s1  remaining activity (enzyme activity, inhibitor, radiometric; 1 µM): 97%
CCN(CC)CCNC(=O)c1c(C)[nH]c(/C=C2\C(=O)Nc3ccc(F)cc32)c1C  inhibition (enzyme activity, inhibitor; 10 µM): 52%
Cc1c(C(=O)O)cc(-c2ccc(C3CCNCC3)cc2)c2ccc(-c3ccc(C(F)(F)F)cc3)cc12  remaining binding (cell-free assay, competition with immobilised ligand; 1 µM): 98%
Cc1ccc(C(=O)NCc2ccsc2)cc1C#Cc1cn(C(C)C)c2ncnc(N)c12  activity vs control (enzyme activity, inhibitor; 1 µM): 102%
CCS(=O)(=O)c1cc2cc(C[C@@](O)(CC(C)(C)c3ccc(F)cc3C(N)=O)C(F)(F)F)[nH]c2cn1  remaining binding (cell-free assay, competition with immobilised ligand; 1 µM): 95%
CC/C(=N\NC(=O)NCc1cccc(O)c1)c1ccc(O)c(C)c1O  inhibition (enzyme activity, inhibitor; 0.1 µM): 0.7%
CC(=O)C1=C(C)N(c2cccc(C(F)(F)F)c2)C(=O)N[C@@H]1c1ccc(C#N)nc1  remaining binding (cell-free assay, competition with immobilised ligand; 1 µM): 100%
O=C1Nc2ccc(Cl)cc2C1=Cc1cc(Cl)c(O)c(Cl)c1  remaining signal (cell-free assay; 0.5 µM): 97%
CN(C(=O)c1ccccc1)c1cc(N(C)c2ccc3c(c2)CCc2ccc(C(=O)NCCN4CCOCC4)cc2C3=O)ccc1F  remaining binding (cell-free assay, competition with immobilised ligand; 1 µM): 100%
CCN(CC)c1ccc(C2=NNC(=O)CC2C)cc1[N+](=O)[O-] (centres unmarked)  remaining activity (enzyme activity, inhibitor; 10 µM): 109%
CN(C)c1ncnc(-c2ccc3nc(Nc4cc(CN5CCN(C(=O)CC(F)(F)F)CC5)ccn4)[nH]c3c2)c1Cl  remaining binding (cell-free assay, competition with immobilised ligand; 1 µM): 69%
c1ccc(CNc2nc(N3CCOc4ccccc43)nc3c2CCCC3)cc1  inhibition (target engagement in cells, inhibitor, chemoproteomics; 20 mM): 10.8%
O=C(N1CCS(=O)(=O)CC1)N1C[C@H](c2ccc(OC(F)(F)F)cc2)C[C@H](c2nc(C3CC3)no2)C1  remaining binding (cell-free assay, competition with immobilised ligand; 1 µM): 97%
COc1cc(Cl)c(C(=O)N[C@@H](CN[C@H]2CC[C@@H](N)CC2)Cc2ccc(C#N)cc2)cc1-c1ccc(CN[C@H](C)c2ccc(C)cc2)o1  remaining activity (enzyme activity, inhibitor; 1 µM): 95%
